From paper PMC6221089 (Diabetes, Obesity & Metabolism, 2018)
No end group written: not given here.

Experiments:
[1] = system: counterregulatory responses to hypoglycaemia; conditions: cited from earlier work
plasma glucose = format: in vivo, people with type 2 diabetes
Outline: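 Clamp performed about 48 h after the 13th dose, with four 30-min target PG levels. AUC of glucose infusion rate computed at each level. Fasting PG measured on the morning of the day before the clamp. Recovery defined as PG ≥4.0 mmol/L, timed from termination of the insulin infusion at nadir; spontaneous recovery meant reaching this <40 min.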

[2] = system: people with type 2 diabetes; assay: Safety assessments; format: in vivo
Outline: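 Treatment-emergent adverse events counted from baseline to the follow-up visit: those starting on or after the first treatment day and no later than follow-up. Dosing was once-weekly s.c. self-injection for 13 doses per crossover period (0.25, 0.5, then 1.0 mg escalation; placebo volume-matched). Follow-up was in the final week of the second 5-week sampling period.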

[3] = system: people with type 2 diabetes; assay: Vital signs during the hypoglycaemic clamp; format: in vivo
Outline: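 Heart rate and systolic and diastolic BP recorded at each 30-min target PG level of the stepwise hypoglycaemic clamp. Each value is the mean of two readings, at 0 and 30 min. The clamp was run about 48 h after the 13th weekly s.c. dose, with participants fasted and supine or semi-supine.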

[4] = system: people with type 2 diabetes; format: in vivo
Outline: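 Stepwise hypoglycaemic clamp about 48 h after the 13th weekly s.c. dose; participants fasted (water allowed), supine or semi-supine, with 30-min target PG plateaux. At each target level, symptoms were scored on the Edinburgh Hypoglycaemia Scale and recognition recorded as a yes/no answer to "Do you feel hypo?".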

[5] = LEADER trial; cited from earlier work
[6] = once-weekly s.c. treatment, 13 doses

Native GLP‐1: incretin hormone secreted by intestinal L cells in response to food intake (HAEGTFTSDVSSYLEGQAAKEFIAWLVKGR; ends and bridges not checked; UniProt P01275 98-127, looked up)
Effect on the response to hypoglycaemia ([1]; healthy volunteers): no effect

CC[C@H](C)[C@H](NC(=O)[C@H](Cc1ccccc1)NC(=O)[C@H](CCC(=O)O)NC(=O)[C@H](CCCCNC(=O)COCCOCCNC(=O)COCCOCCNC(=O)CC[C@H](NC(=O)CCCCCCCCCCCCCCCCC(=O)O)C(=O)O)NC(=O)[C@H](C)NC(=O)[C@H](C)NC(=O)[C@H](CCC(N)=O)NC(=O)CNC(=O)[C@H](CCC(=O)O)NC(=O)[C@H](CC(C)C)NC(=O)[C@H](Cc1ccc(O)cc1)NC(=O)[C@H](CO)NC(=O)[C@H](CO)NC(=O)[C@@H](NC(=O)[C@H](CC(=O)O)NC(=O)[C@H](CO)NC(=O)[C@@H](NC(=O)[C@H](Cc1ccccc1)NC(=O)[C@@H](NC(=O)CNC(=O)[C@H](CCC(=O)O)NC(=O)C(C)(C)NC(=O)[C@@H](N)Cc1cnc[nH]1)[C@@H](C)O)[C@@H](C)O)C(C)C)C(=O)N[C@@H](C)C(=O)N[C@@H](Cc1c[nH]c2ccccc12)C(=O)N[C@@H](CC(C)C)C(=O)N[C@H](C(=O)N[C@@H](CCCNC(=N)N)C(=O)NCC(=O)N[C@@H](CCCNC(=N)N)C(=O)NCC(=O)O)C(C)C [semaglutide]
Time to reach recovery (PG ≥4.0 mmol/L) (plasma glucose; geometric mean): 44 min | Proportion of participants who recovered spontaneously (plasma glucose; reaching PG ≥4.0 mmol/L < 40 minutes after termination of the insulin infusion at nadir): ~ 50% | Severity of adverse events ([2]; all events, both treatments): mild or moderate | Clinical laboratory assessments (including amylase, lipase and calcitonin), physical examination or ECG ([2]; baseline to follow-up): No safety findings | Development of anti-semaglutide antibodies ([2]; baseline to follow-up): no participant developed anti‐semaglutide antibodies | Deaths or pancreatitis cases ([2]; during the trial): No deaths or pancreatitis cases | Diastolic BP, mean (SD) change from baseline to end-of-treatment [2, 6]: −2 [10] mm Hg | Heart rate, mean (SD) change from baseline to end-of-treatment [2, 6]: 6 [8] beats/min | Systolic BP, mean (SD) change from baseline to end-of-treatment [2, 6]: −8 [16] mm Hg | Response to hypoglycaemia for heart rate, systolic or diastolic BP vs placebo [3]: no systematic differences | Estimated mean hypoglycaemic symptom score vs placebo ([4]; Edinburgh Hypoglycaemia Scale, target PG level 5.5 mmol/L): No difference | Effect on cognitive function ([4]; Trail Making-B, Digit Symbol Substitution, Four-Choice Reaction Time tests, all PG levels): no effect | Hypoglycaemia recognition, answer to "Do you feel hypo?" ([4]; target level 5.5 mmol/L): all participants answered “no”

liraglutide: GLP‐1 receptor agonist with a similar structure to semaglutide but a different pharmacokinetic profile
Effect on the counterregulatory responses to hypoglycaemia [1]: no effect | Incidence of severe hypoglycaemia compared with placebo [5]: statistically significantly lower
